# Experiments:
# [1] = Clearance in mouse at 1 mg/kg, iv; assay type: ADME, organism-based; settings: in vivo
# [2] = Reduction in nonfasting blood glucose level in C57BL/6-Lep^ob (ob/ob) mouse at 20 mg/kg, po dosed once daily for 25 days relative to control; design: scale not given: the % may be the effect or the level left; settings: time 25 day
# Mus musculus [3] = experiment: Improvement in lipid profile in C57BL/6-Lep^ob (ob/ob) mouse assessed as triglyceride level at 20 mg/kg, po dosed once daily for 25 days (reference value: 90.9 +/- 5.5 mg/dl); assay type: functional; settings: time 25 day
# Mus musculus [4] = experiment: Improvement in lipid profile in C57BL/6-Lep^ob (ob/ob) mouse assessed as triglyceride level at 20 mg/kg, po dosed once daily for 25 days co-treated with 300 mg/kg. po QD for 25 days metformin (reference value: 90.9 +/- 5.5 mg/dl); settings: time 25 day
# Cytochrome P450 2D6 = Cytochrome P450 2D6 (Homo sapiens, UniProt P10635); experiment: Inhibition of CYP2D6 in pooled human liver microsomes using dextromethorphan as substrate in presence of NADPH incubated for 10 mins by LC-MS/MS analysis
# Mus musculus [5] = experiment: In-vivo inhibition of 11beta-HSD1 activity in C57BL/6 mouse liver assessed as reduction in cortisone to-cortisol conversion at 3 to 30 mg/kg, po measured after 2 to 6 hrs by ELISA; assay type: functional, organism-based; settings: dose 3-30 mg/kg, time 2-6 hrs
# Procedure, shortened: (§1)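 Male C57BL/6 mice dosed orally once at 3, 10 or 30 mg/kg in sterile water containing 0.5% methylcellulose and 1% Tween80, then sacrificed at 2 or 6 h. Liver and epididymal fat pads incubated ex vivo in culture medium containing cortisone. Cortisol formed was measured by ELISA and reported as % inhibition versus vehicle.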
# [6] = In-vivo inhibition of 11beta-HSD1 activity in C57BL/6 mouse epididymal fat assessed as reduction in cortisone to-cortisol conversion at 10 mg/kg, po measured after 2 hrs by ELISA; assay type: functional; settings: C57BL/6, Epididymal fat pad; procedure, shortened: as §1
# [7] = Volume of distribution at steady state in dog at 0.5 mg/kg, iv; assay type: ADME, organism-based, Canis lupus familiaris; settings: in vivo, read-out: Vdss
# Procedure, shortened: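 Single-dose PK study. The iv dose was given in 10% hydroxypropyl-β-cyclodextrin and the oral dose in 0.5% methylcellulose/1% Tween80. Mouse and rat received 1 mg/kg iv and 5 mg/kg po. Dog received 0.5 mg/kg iv and 4 mg/kg po. CL, Vss, t1/2, AUC, Cmax, tmax and F were derived.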
# [8] = target: T1, Mineralocorticoid receptor (Homo sapiens, UniProt P08235); experiment: Antagonist activity at mineralocorticoid receptor (unknown origin)
# T1 sequence (P08235 whole entry): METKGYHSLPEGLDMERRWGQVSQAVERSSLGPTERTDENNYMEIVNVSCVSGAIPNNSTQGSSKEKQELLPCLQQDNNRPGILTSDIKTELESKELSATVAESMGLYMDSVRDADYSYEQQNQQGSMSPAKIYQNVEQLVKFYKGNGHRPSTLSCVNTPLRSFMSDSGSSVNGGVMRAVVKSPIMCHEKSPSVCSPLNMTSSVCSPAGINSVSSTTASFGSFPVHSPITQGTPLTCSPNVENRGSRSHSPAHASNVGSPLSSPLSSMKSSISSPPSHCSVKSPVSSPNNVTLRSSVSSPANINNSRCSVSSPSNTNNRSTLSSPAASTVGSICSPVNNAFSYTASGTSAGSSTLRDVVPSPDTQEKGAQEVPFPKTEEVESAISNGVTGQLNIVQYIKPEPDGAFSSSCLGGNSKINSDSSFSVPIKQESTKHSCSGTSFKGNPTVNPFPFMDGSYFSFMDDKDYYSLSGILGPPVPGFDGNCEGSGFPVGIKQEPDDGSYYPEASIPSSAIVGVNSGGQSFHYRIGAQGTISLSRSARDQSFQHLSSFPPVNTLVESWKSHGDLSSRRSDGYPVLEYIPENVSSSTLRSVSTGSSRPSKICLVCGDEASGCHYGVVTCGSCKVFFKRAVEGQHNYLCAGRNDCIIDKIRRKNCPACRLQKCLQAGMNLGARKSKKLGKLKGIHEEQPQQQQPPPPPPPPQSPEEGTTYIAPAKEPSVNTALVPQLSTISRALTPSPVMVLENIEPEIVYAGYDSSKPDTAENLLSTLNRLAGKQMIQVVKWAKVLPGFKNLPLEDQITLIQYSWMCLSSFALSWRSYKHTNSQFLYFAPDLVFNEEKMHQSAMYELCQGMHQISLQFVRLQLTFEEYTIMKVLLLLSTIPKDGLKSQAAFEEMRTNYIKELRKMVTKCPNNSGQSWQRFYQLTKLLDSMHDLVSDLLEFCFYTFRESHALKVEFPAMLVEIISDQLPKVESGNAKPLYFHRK
# Glucocorticoid receptor = target: T2, Glucocorticoid receptor (Homo sapiens, UniProt P04150); experiment: Antagonist activity at glucocorticoid receptor (unknown origin)
# T2 sequence (P04150 whole entry): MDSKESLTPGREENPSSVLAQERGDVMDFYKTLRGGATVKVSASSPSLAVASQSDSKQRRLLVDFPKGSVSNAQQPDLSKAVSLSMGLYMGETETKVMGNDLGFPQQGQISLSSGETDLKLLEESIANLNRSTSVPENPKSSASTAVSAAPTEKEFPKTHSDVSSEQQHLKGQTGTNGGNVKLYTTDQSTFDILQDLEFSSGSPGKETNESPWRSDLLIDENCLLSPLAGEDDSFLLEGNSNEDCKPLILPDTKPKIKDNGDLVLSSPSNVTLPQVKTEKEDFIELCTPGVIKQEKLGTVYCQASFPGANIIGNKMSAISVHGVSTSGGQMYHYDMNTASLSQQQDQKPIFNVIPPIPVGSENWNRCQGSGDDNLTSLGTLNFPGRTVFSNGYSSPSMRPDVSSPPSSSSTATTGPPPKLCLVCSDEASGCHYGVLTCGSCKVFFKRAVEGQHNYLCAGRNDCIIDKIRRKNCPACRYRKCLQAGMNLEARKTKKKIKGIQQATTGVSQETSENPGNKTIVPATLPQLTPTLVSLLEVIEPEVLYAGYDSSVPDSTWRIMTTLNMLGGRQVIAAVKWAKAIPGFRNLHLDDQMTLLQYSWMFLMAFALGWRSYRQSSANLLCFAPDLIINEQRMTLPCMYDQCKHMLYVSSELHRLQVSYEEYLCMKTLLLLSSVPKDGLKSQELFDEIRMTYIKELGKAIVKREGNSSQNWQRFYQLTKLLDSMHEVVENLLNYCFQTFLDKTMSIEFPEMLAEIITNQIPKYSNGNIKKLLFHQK
# [9] = Drug level in mouse adipose tissue at 10 mg/kg, po measured after 2 hrs post dose; assay type: ADME, organism-based; settings: in vivo
# Procedure, shortened: (§2)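 C57BL/6 mice given a single oral 10 mg/kg dose in 0.5% methylcellulose plus 1% Tween80. Sacrifice at 2 h post-dose, with collection of brain, liver, adipose and plasma. Compound concentration expressed as nmol/g, along with tissue/plasma ratio.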
# [10] = Drug level in mouse plasma at 10 mg/kg, po measured after 2 hrs post dose; assay type: ADME, organism-based; settings: in vivo; procedure, shortened: as §2
# [11] = Inhibition of PDE3 (unknown origin); design: species or system Homo sapiens
# Cytochrome P450 2D6, sequence (P10635 whole entry): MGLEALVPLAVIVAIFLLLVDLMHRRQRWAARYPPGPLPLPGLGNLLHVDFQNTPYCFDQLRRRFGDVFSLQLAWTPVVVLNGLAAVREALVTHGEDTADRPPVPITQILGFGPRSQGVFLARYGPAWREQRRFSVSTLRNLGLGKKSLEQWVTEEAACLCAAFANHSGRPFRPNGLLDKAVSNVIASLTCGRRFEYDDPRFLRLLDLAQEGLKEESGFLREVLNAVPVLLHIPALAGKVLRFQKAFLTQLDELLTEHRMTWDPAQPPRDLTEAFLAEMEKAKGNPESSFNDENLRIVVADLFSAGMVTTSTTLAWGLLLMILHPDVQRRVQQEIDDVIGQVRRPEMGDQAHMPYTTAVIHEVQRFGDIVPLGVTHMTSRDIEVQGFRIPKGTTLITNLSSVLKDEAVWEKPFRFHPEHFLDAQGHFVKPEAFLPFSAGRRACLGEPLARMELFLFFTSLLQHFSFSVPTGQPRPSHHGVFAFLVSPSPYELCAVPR
smiles,measurement,setting,value
C[C@@H]1CN(c2ccc(S(C)(=O)=O)cc2F)CCN1c1nccc(C(=O)NC2C3CC4CC2CC(O)(C4)C3)n1 (stereo partly drawn),clearance,[1],7 mL/min/kg
same,Activity,[2],26%
same,Activity,Mus musculus [3],83.4 mg/dL
same,Activity,Mus musculus [4],84.1 mg/dL
same,IC50,Cytochrome P450 2D6,> 10 µM
same,inhibition,Mus musculus [5],Dose-dependent effect
same,inhibition in vivo at 10 mg/kg,[6],88%
same,Vd,[7],2.4 L/kg
same,EC50,[8],> 5 µM
same,EC50,Glucocorticoid receptor,> 5 µM
same,Drug uptake,[9],6.64 nmol/g
same,Cp,[10],10.6 nmol/g
same,IC50,[11],5.4 µM

# Source: ChEMBL document CHEMBL4680093 (J Med Chem, 2016)
